Data: the EternaBench riboswitch data

Legend:
MS2 coat protein [1] = assay: apparent Kd, MS2 coat protein; higher = weaker binding; RNA-MaP array; tryptophan 2.4 mM where present
How it was run: (§1)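 The apparent Kd comes from binding curves fitted cluster by cluster, filtered, and summarised as a median. Those curves followed SNAP-549-labelled MS2 coat protein from 0.7 or 1.5 nM, doubling to 3 µM, on Illumina sequencing-chip clusters where stalled E. coli RNA polymerase had transcribed the designs, without and then with constant ligand. The buffer was 100 mM Tris-HCl pH 7.5, 80 mM KCl, 4 mM MgCl2, BSA, DTT, yeast tRNA and Tween-20, and green signal was normalised to red-channel RNA signal and control-cluster median Fmax.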

MS2 coat protein [2] = assay: apparent Kd, MS2 coat protein; higher = weaker binding; RNA-MaP array; theophylline 2 mM where present
How it was run: as §1

[3] = designed as: OFF switch for tryptophan, no ligand
[4] = ligand present: tryptophan, designed as: OFF switch for tryptophan
[5] = designed as: ON switch for tryptophan, no ligand
[6] = ligand present: tryptophan, designed as: ON switch for tryptophan
[7] = designed as: OFF switch for theophylline, no ligand
[8] = ligand present: theophylline, designed as: OFF switch for theophylline
[9] = designed as: ON switch for theophylline, no ligand
[10] = ligand present: theophylline, designed as: ON switch for theophylline

## GAUAUGGAAACAUGUCAGAUCCUUACCGGUCGAGGACCGGUACGGCCGCCACUCGAAAAUAAUAAACAUGAGGAUCACCCAUGUA
MS2 coat protein [1]; [3]
  apparent Kd: 14.4 nM
MS2 coat protein [1]; [4]
  apparent Kd: 32 nM

## GAUCGACAAAACGUCUAGGAAAACUAGACGCGAGGACCGGUACGGCCGCCACUCGUCCUCACAUGAGGAUCACCCAUGUACGAUC
MS2 coat protein [1]; [3]
  apparent Kd: 31.5 nM
MS2 coat protein [1]; [4]
  apparent Kd: 177 nM

## GAUUAAACAUGAGGAUCACCCAUGUAUAUACGAGGACCGGUACGGCCGCCACUCGUAAACGAGUAUCCUCGAAUAAACAUGAUAA
MS2 coat protein [1]; [5]
  apparent Kd: 134 nM
MS2 coat protein [1]; [6]
  apparent Kd: 42.7 nM

## GCAUCCUAGUCGGCCGCCACUGGUACGAACACCUUCACCCGUGUGCACAUGAGGAUCACCCAUGUUAGGACCGGGACUAGGAUGC
MS2 coat protein [1]; [5]
  apparent Kd: 8.2 nM
MS2 coat protein [1]; [6]
  apparent Kd: 7.99 nM

## GCCGCGGCCGCGAUACACAUGGGUAUGUAACGAGGACCGGUACGGCCGCCACUCGAGAUAAUGUACAUGAGGAUCACCCAUGUAC
MS2 coat protein [1]; [3]
  apparent Kd: 11.5 nM
MS2 coat protein [1]; [4]
  apparent Kd: 13.3 nM

## GCGUUCUCUGCGGCCGCCACUCAAGGAGCUACAUAGCUCCUAGACAUGAGGAUCACCCAUGUGGCGAGGACCGGGUAGAUCCUUA
MS2 coat protein [1]; [5]
  apparent Kd: 202 nM
MS2 coat protein [1]; [6]
  apparent Kd: 168 nM

## GGAGUCGUCACGGCCGCCACUGCGGUGGUGUGACAUGAGGAUCACCCAUGUUGUCAUGCGGCCCUUAGGACCGGGUGUCGGUUCC
MS2 coat protein [1]; [3]
  apparent Kd: 51.5 nM
MS2 coat protein [1]; [4]
  apparent Kd: 59.1 nM

## GGCACAUAGUCGGCCGCCACUAGAAUAAGAAGGGAAAACAUGAGGAUCACCCAUGUAAAAGGGACUAGGACCGGGACUAUGUGCC
MS2 coat protein [1]; [3]
  apparent Kd: 13.9 nM
MS2 coat protein [1]; [4]
  apparent Kd: 13 nM

## GGGCGCGUGGACCGGCGUGCUCCGCUCCGUCGAGGACCGGUACGGCCGCCACUCGACAUGAGGAUCACCCAUGUGUGAGCUCGCG
MS2 coat protein [1]; [3]
  apparent Kd: 55.2 nM
MS2 coat protein [1]; [4]
  apparent Kd: 281 nM

## UAAACUACACAUGAGGAUCACCCAUGUGGCCGAGGACCGGUACGGCCGCCACUCGUGUGUUAAUAAAAGAACUGCAAGAUUCUUU
MS2 coat protein [1]; [5]
  apparent Kd: 126 nM
MS2 coat protein [1]; [6]
  apparent Kd: 92.6 nM

## UAAUAAGUGCCGGUUCUCAGAUCCUCAUGUCGAGGACCGGUACGGCCGCCACUCGAAACAUGAGGAUCACCCAUGUAAUAAUAAU
MS2 coat protein [1]; [3]
  apparent Kd: 51.8 nM
MS2 coat protein [1]; [4]
  apparent Kd: 34.1 nM

## UACAUGAGGAUCACCCAUGUCCCAUGUGAACGAGGACCGGUACGGCCGCCACUCGAAUAAGGCGGCACAUGAGGAUCACCCACAU
MS2 coat protein [1]; [5]
  apparent Kd: 284 nM
MS2 coat protein [1]; [6]
  apparent Kd: 712 nM

## UACUUGCUGACGGCCGCCACUAGAACAUGAGGAUCACCCAUGUACCCGGUCCUAAUCCUCAUGACUAGGACCGGGUCAGCAAGAU
MS2 coat protein [1]; [3]
  apparent Kd: 22.4 nM
MS2 coat protein [1]; [4]
  apparent Kd: 21.5 nM

## UAUUUUGUGAUGGAUACCAGCAGAGAAAACGUUUAUCCUAACAUGAGGAUCACCCAUGUAUGCCCUUGGCAGCUGUUGUGGGAUA
MS2 coat protein [2]; [7]
  apparent Kd: 30.8 nM
MS2 coat protein [2]; [8]
  apparent Kd: 36.1 nM

## UCCUCCUCCGCAAGGAGGAGGAGUUGCGAUACCAGCACGGAAACGUGCCCUUGGCAGCGCACAUGAGGAUCACCCAUGUCAUGUU
MS2 coat protein [2]; [7]
  apparent Kd: 18 nM
MS2 coat protein [2]; [8]
  apparent Kd: 24 nM

## UCGUGUGUUUCGGAUACCAGUGAAAUCGAUACAUGAGGAUCACCCAUGUGAGAGGAUGUACACCCUUGGCAGCUGGCUGUAGCGG
MS2 coat protein [2]; [9]
  apparent Kd: 47.9 nM
MS2 coat protein [2]; [10]
  apparent Kd: 39.7 nM

## UCUUGAGUUUCGGAUACCAGUGUUGUCGAUACAUGAGGAUCACCCAUGUUAGAGGAUGUACACCCUUGGCAGCCGGCUGUGGCGG
MS2 coat protein [2]; [9]
  apparent Kd: 20.7 nM
MS2 coat protein [2]; [10]
  apparent Kd: 13 nM

## UCUUUCUAUUGUGAUACCAGACGUACAUGAGGAUCACCCAUGUUUCAUUCUUGUUUUAAAGUCCCUUGGCAGCACUAUUUGUUCG
MS2 coat protein [2]; [7]
  apparent Kd: 16.3 nM
MS2 coat protein [2]; [8]
  apparent Kd: 13.2 nM

## UGACAUUGCUCAGAUACCAGACAUGAGGAUCACCCAUGUACCAAGGUACGAAAAUAACAUGUCCCUUGGCAGCUGAGCAAUGUCU
MS2 coat protein [2]; [7]
  apparent Kd: 13.6 nM
MS2 coat protein [2]; [8]
  apparent Kd: 251 nM

## UGACAUUGCUGCGAUACCAGACAUGAGGAUCACCCAUGUACCAAGGUAACCGAAAGGCAUGUCCCUUGGCAGCGCAGCAAUGUCU
MS2 coat protein [2]; [7]
  apparent Kd: 11.5 nM
MS2 coat protein [2]; [8]
  apparent Kd: 197 nM

## UGUAACAUGAGGAUCACCCAUGUAAGUGAUACCAGAUAAGUAGUAGUCCCUUGGCAGCAUAUUGGGCGAGUGUAUAGUCUAUACG
MS2 coat protein [2]; [9]
  apparent Kd: 50.4 nM
MS2 coat protein [2]; [10]
  apparent Kd: 61.1 nM

## UGUAACAUGAGGAUCACCCAUGUGAGUGAUACCAGACUAGUAUUAGUCCCUUGGCAGCACGCUGGGCGAGUGUAUAGUCUAUGCG
MS2 coat protein [2]; [9]
  apparent Kd: 85.9 nM
MS2 coat protein [2]; [10]
  apparent Kd: 84.9 nM

## UGUAACAUGAGGAUCACCCAUGUGCACGAUACCAGCUUAUUGGUAGGCCCUUGGCAGCGUAUUCGGAAGAUGUAUAAUAUAUAUC
MS2 coat protein [2]; [9]
  apparent Kd: 13.4 nM
MS2 coat protein [2]; [10]
  apparent Kd: 13.3 nM

## UGUUUGGUGCGCGAGUGUUGGAUAAUUGAUACCAGUGUAGAAGAGCGCCCUUGGCAGCGAAUCCUAACAUGAGGAUCACCCAUGU
MS2 coat protein [2]; [9]
  apparent Kd: 40 nM
MS2 coat protein [2]; [10]
  apparent Kd: 57.3 nM

## UUAGAUAUGACAGAUACCAGCGUGUUGUAGAACAUGAGGAUCACCCAUGUAGUGAUCGUGCGCCCUUGGCAGCUGGUAUGUUUGG
MS2 coat protein [2]; [9]
  apparent Kd: 280 nM
MS2 coat protein [2]; [10]
  apparent Kd: 881 nM

## UUCAAAGGGAACGGUGCUGGUGACAGAGAUACCAGCGCGGUAACGCGCCCUUGGCAGCUCAGAACAUGAGGAUCACCCAUGUAAU
MS2 coat protein [2]; [7]
  apparent Kd: 13.6 nM
MS2 coat protein [2]; [8]
  apparent Kd: 50.2 nM
